Screening results: PubChem BioAssay, several laboratories
Most compounds without a hit are left out; they make up all but 4.4% or so of the library.
m5-HT2A agonist: mouse HTR2A agonism via beta-arrestin recruitment; P35363; CHO-K1 mHTR2A beta-arrestin complementation, luminescence; percent of 30 µM serotonin response; activation, % at 7.6 µM; 360,000 tested, 0.66% active; AID 624169;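 active = activation above a run cutoff, the mean activation of all tested compounds plus 3 SD, cut at about 14% in these data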;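 also: 0% = plate median of compound wells and 100% = 30 µM serotonin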
Target sequence (P35363 whole entry, looked up): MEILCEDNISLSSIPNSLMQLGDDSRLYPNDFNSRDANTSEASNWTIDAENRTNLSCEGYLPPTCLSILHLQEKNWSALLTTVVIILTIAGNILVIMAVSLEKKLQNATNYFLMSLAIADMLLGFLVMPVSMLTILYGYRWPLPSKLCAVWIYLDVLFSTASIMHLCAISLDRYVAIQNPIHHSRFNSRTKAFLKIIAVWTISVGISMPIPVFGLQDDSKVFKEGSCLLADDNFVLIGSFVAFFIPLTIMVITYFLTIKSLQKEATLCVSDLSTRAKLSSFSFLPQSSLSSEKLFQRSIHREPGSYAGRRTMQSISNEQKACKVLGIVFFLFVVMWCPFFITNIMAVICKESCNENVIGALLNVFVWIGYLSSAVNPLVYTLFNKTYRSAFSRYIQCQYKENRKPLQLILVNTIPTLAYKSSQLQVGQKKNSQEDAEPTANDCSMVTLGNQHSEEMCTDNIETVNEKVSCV
AI-2 QS mod: modulates the Vibrio harveyi AI-2 quorum sensing system. 300,000 tested, 0.4% active. activity change, % at 7.5 µM. AID 2094. Vibrio harveyi JMH597 AI-2 luminescence/OD600 ratio, 9 h; active compounds read low; strain lacks LuxN and CqsS sensors; 0 = neutral-control median; in the data active = activity change below about -75%, passing the limit was not always enough;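 also: luminescence divided by OD600 gain over 9 h not by final OD600 alone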
TbMetRS inhib: blocks T. brucei methionyl-tRNA synthetase activity. purified T. brucei MetRS, ATP depletion, Kinase-Glo luminescence. inhibition, % at 11.9 µM. 360,000 tested, 0.4% active. AID 624268;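 active = inhibition above a per-plate cutoff of the control wells' mean inhibition plus 3 SD, cut at about 5.5% in these data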;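 also: 0% = DMSO wells median and 100% = median of wells with control inhibitor compound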
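Material: parasite MetRS enzyme / Replication: singlicate, one well per compound / Signal: luminescence of leftover ATP / Schedule: 2 h aminoacylation at 25 °C after 15 min preincubation / Medium: HEPES-MgCl2-KCl buffer plus DTT, spermine, BSA, pyrophosphatase / Doses: 11.9 µM single point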
MsrA inhibitor: bovine MsrA inhibition; purified bovine MsrA, absorbance read-out; inhibition, % at 15.5 µM; 360,000 tested, 0.75% active; AID 651718; in the data active = inhibition above about 4.5%;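 also: 0% = vehicle wells with enzyme and 100% = reference inhibitor wells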
AHR activator: activators of human aryl hydrocarbon receptor; activation, % at 5 µM; AHR-responsive luciferase reporter cells, luminescence; 320,000 tested, 2.5% active; P35869; AID 2796; in the data active = activation above about 47%;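 also: 0% = vehicle wells and 100% = reference agonist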
bovine MsrA act: activators of bovine methionine sulfoxide reductase A. activation, % at 10.6 µM. 360,000 tested, 0.3% active. purified bovine MsrA, absorbance read-out; in the data active = activation above about 7.5%;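 also: 0% = vehicle and 100% = reference activator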
MsrA act confirm: bovine methionine sulfoxide reductase A activation confirmed; shares compounds with bovine MsrA act; purified bovine MsrA, absorbance read-out; activation, % at 10.6 µM; 1,000 tested, 12% active; AID 602270; in the data active = activation above about 4%;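 also: enzyme coupled to thioredoxin and thioredoxin reductase with NADPH; 0% = vehicle wells and 100% = reference activator wells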
An asterisk follows results filed as active; x = no result shown.

SMILES	m5-HT2A agonist	AI-2 QS mod	TbMetRS inhib	MsrA inhibitor	AHR activator	bovine MsrA act	MsrA act confirm
Cc1ccc(Cn2nnc3c(=O)[nH]c(C4CCN(C(=O)Cc5cccs5)CC4)nc32)cc1	1	4	0	0	-2	7.7*	0
Cn1nc(N)nc1N1CCN(c2ccc(F)cc2)CC1	-4	16	0	-1	-3	8.0*	-1
Cc1c(O)ccc(/C=N/Nc2nc(-c3cccnc3)nc3ccccc23)c1O	1	66	-1	1	27	-9	x
C[C@@H]1CN([C@@H](C)CO)C(=O)CCCn2cc(nn2)CO[C@H]1CN(C)C(=O)Nc1cccc(F)c1	x	x	x	1	x	x	x
CC(C)COC(=O)c1ccc(N2C(=O)c3ccccc3C2=O)cc1	-2	31	0	-1	-1	7.9*	5.5*
CCCn1c(N)c(N(CCOC)C(=O)c2ccc(N3CCCC3=O)cc2)c(=O)[nH]c1=O	2	11	0	-1	2	7.9*	1
CN(CC(=O)Nc1ccccc1N1CCOCC1)S(=O)(=O)c1ccc(Cl)cc1	4	15	0	0	-1	8.0*	5.5*
COc1cccc(C=Nc2ccc(C)c(F)c2)c1O	4	15	0	-1	0	-5	x
OCCCNc1ncnc2sc(-c3ccccc3)cc12	-1	19	0	1	22	-15	x
CCOC(=O)c1[nH]c2ccc(F)cc2c1NC(=O)CN1CCN(C/C=C/c2ccccc2)CC1	-3	26	0	0	6	10*	-1
COc1ccc(-c2csc(C(O)c3ccccc3)n2)cn1 (stereo not drawn)	-8	x	0	x	x	0	x
CC(=O)N1N=C(c2ccc(C)cc2)CC1c1ccc2c(c1)OCO2 (stereo not drawn)	-3	14	0	-1	11	8.0*	-1
O=C1CCC2(CCCCC2)N1	-1	x	0	0	x	-1	x
CCC(c1nnnn1C(C)(C)C)N1CCN(C2CCCC2)CC1 (stereo not drawn)	1	11	0	0	1	8.1*	-1
Cc1noc(C)c1COc1ccccc1C(=O)NCCc1ccc(S(N)(=O)=O)cc1	8	17	0	0	-1	7.8*	-2
Cc1cc(NC(=O)CCCC(=O)NCc2cccs2)no1	-5	10	0	0	2	7.9*	-2
CCOc1ccc(N2CC(C(=O)NCCc3ccc(F)cc3)CC2=O)cc1 (stereo not drawn)	-3	12	0	0	-3	-3	x
COC(=O)c1ccccc1S(=O)(=O)N1CCC(C(=O)N(C)CCOc2ccccc2)CC1	-6	1	0	0	4	-1	x
CCOC(=O)[C@H]1[C@H]2COc3ccc(OC)cc3[C@@H]2N2C(=O)CN(Cc3ccc(C)cc3)C(=O)[C@@]12C	-2	x	1	0	1	14*	0
COc1ccc(Br)cc1CN1CCN(c2ncccn2)CC1	0	5	-1	-1	0	-4	x
CN(CCN1CCc2ccccc2C1)Cc1nc(Cc2ccccc2F)no1	-6	x	1	-2	x	15*	-2
O=C(NNS(=O)(=O)c1ccc(Cl)cc1)c1sccc1-n1cccc1	-8	19	0	0	2	0	x
CCC(CO)NCc1cc(OC)c(OCC(=O)NCCc2ccccc2)cc1Br (stereo not drawn)	0	33	0	0	2	9.0*	-1
CCOC(=O)C1(Cc2ccccc2)CCN(Cc2csc(C(C)=O)c2)CC1	2	18	0	2	-1	9.8*	-1
Cn1ncc(Cl)c1C(=O)NNC(=O)Nc1cccc2ccccc12	0	-5	0	1	x	-4	x
CCOc1cccc(C(c2c(C)n(C)n(-c3ccccc3)c2=O)c2c(C)n(C)n(-c3ccccc3)c2=O)c1OC	8	25	0	0	0	13*	-1
CCN(CC)C(=O)CSc1nc2ncc(Cl)cc2[nH]1	-3	11	0	0	44	-1	x
O=C(Nc1nccs1)c1ccc(-c2ccc(F)cc2)o1	-5	5	-1	2	4	-2	x
CC(C)CC1NC(=O)N(CC(=O)Nc2ccc3c(c2)OCCO3)C1=O (stereo not drawn)	-4	x	0	-1	1	13*	-4
CN1CCN(S(=O)(=O)c2cccc(C#N)c2)C(c2ccccc2)C1 (stereo not drawn)	1	x	0	-1	x	-1	x
